Measured values from ChEMBL document CHEMBL2331424, “Synthesis and biological evaluation of novel neuroprotective agents for paraquat-induced apoptosis in human neuronal SH-SY5Y cells” (2013).

How the values were obtained:
[1] = Neuroprotective activity in human SH-SY5Y cells assessed as cell viability after paraquat-induced toxicity at 10 uM incubated for 2 hrs prior to paraquat challenge measured after 24 hrs by MTT assay (reference value: 62.05 +/- 0.47%)
[2] = target: T1, Prostaglandin G/H synthase 2 (Homo sapiens) (UniProt P35354); experiment: Ratio of resveratrol IC50 to compound IC50 for inhibition of prostaglandin H-2 synthase (unknown origin)
T1 sequence (whole entry): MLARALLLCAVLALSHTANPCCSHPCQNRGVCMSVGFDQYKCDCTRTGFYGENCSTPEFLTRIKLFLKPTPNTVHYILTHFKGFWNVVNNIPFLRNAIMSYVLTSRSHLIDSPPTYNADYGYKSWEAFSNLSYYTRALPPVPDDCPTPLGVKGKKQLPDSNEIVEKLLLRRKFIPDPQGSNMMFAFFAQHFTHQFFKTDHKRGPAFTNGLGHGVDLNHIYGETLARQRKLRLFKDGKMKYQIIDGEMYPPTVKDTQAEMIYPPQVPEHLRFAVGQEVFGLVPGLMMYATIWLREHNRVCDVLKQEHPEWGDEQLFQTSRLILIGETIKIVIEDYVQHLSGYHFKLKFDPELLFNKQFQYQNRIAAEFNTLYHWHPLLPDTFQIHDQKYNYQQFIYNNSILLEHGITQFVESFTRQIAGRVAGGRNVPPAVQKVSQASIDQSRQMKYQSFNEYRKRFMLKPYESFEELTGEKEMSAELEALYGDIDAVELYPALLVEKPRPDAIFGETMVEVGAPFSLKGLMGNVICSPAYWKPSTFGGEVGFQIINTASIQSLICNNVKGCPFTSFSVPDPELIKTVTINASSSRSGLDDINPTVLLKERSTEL

[3] = test system: SH-SY5Y; experiment: Neuroprotective activity in human SH-SY5Y cells assessed as decrease in paraquat-induced proteolytic cleavage of procaspase-3 incubated for 4 hrs prior to paraquat challenge measured after 24 hrs by Western blotting analysis; type: functional, cell-based
Procedure, shortened: (§1)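 SH-SY5Y in DMEM/F12 with 10% FBS pre-incubated with compound (0.1-10 μM, 4 h), then paraquat 250 μM. Western blot for caspase-3 and caspase-9 cleavage, Bax, Bcl-2, SOD or GPx, with GAPDH as loading control. HRP secondary antibodies and ECL detection, bands quantified. ≥3 independent experiments in duplicate; ANOVA with Dunnett's test.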

[4] = test system: SH-SY5Y; experiment: Neuroprotective activity in human SH-SY5Y cells assessed as decrease in paraquat-induced proteolytic cleavage of procaspase-9 incubated for 4 hrs prior to paraquat challenge measured after 24 hrs by Western blotting analysis; type: functional, cell-based
Procedure, shortened: as §1

[5] = Neuroprotective activity in paraquat-stimulated human SH-SY5Y cells assessed as upregulation of Bcl2 expression incubated for 4 hrs prior to paraquat challenge measured after 24 hrs by Western blotting analysis; type: functional, cell-based
Procedure, shortened: as §1

[6] = Neuroprotective activity in paraquat-stimulated human SH-SY5Y cells assessed as downregulation of Bax expression incubated for 4 hrs prior to paraquat challenge measured after 24 hrs by Western blotting analysis; type: functional, cell-based
Procedure, shortened: as §1

[7] = Neuroprotective activity in paraquat-stimulated human SH-SY5Y cells assessed as upregulation of GPx expression incubated for 4 hrs prior to paraquat challenge measured after 24 hrs by Western blotting analysis; type: functional, cell-based
Procedure, shortened: as §1

[8] = Neuroprotective activity in paraquat-stimulated human SH-SY5Y cells assessed as upregulation of SOD expression incubated for 4 hrs prior to paraquat challenge measured after 24 hrs by Western blotting analysis; type: functional, cell-based
Procedure, shortened: as §1

[9] = test system: SH-SY5Y; experiment: Neuroprotective activity in human SH-SY5Y cells assessed as decrease in paraquat-induced intracellular ROS level incubated for 4 hrs prior to paraquat challenge measured after 2 hrs by fluorescence microscopic analysis
[10] = test system: SH-SY5Y; experiment: Neuroprotective activity in human SH-SY5Y cells assessed as decrease in paraquat-induced nuclear morphological changes incubated for 4 hrs prior to paraquat challenge measured after 24 hrs by Hoechst 33342 staining-based fluorescence microscopic analysis

SMILES | viability at 10 µM [1] [%] | further results
C=C1c2cc(OC)cc(OC)c2[C@@H](c2ccc(OC)cc2)[C@@H]1c1cc(OC)cc(OC)c1 | 58.2 | 
COc1ccc(/C=C2/c3cc(OC)cc(OC)c3[C@@H](c3ccc(OC)cc3)[C@@H]2c2cc(OC)cc(OC)c2)cc1 | 62.4 | 
Oc1ccc([C@@H]2c3c(O)cc(O)cc3[C@H]3[C@H](c4ccccc4)c4c(O)cc(O)cc4[C@@H]23)cc1 | 77.2 | 
COc1ccc([C@@H]2c3c(OC)cc(OC)cc3C(=O)[C@H]2c2cc(OC)cc(OC)c2)cc1 (relative stereo) | 59.9 | 
O=C1c2cc(O)cc(O)c2[C@@H](c2ccc(O)cc2)[C@@H]1c1cc(O)cc(O)c1 [ISOPAUCIFLORAL F] | 58.5 | 
COc1ccc([C@@H]2c3c(OC)cc(OC)cc3C(O)[C@H]2c2cc(OC)cc(OC)c2)cc1 (relative stereo) | 59 | 
COc1ccc(CSC2c3cc(OC)cc(OC)c3[C@@H](c3ccccc3)[C@@H]2c2cc(OC)cc(OC)c2)cc1 (some centres not stated) | 60.6 | 
Oc1ccc(/C=C/c2cc(O)cc(O)c2)cc1 [RESVERATROL] | 66.3 | 
COc1ccc(/C=C2/c3cc(OC)cc(OC)c3[C@@H](c3ccccc3)[C@@H]2c2cc(OC)cc(OC)c2)cc1 | 64 | 
COc1ccc(/C=C2\c3cc(OC)cc(OC)c3[C@@H](c3ccc(OC)cc3)[C@@H]2c2cc(OC)cc(OC)c2)cc1 | 63.6 | 
COc1cc(OC)cc([C@@H]2C(=O)c3cc(OC)cc(OC)c3[C@H]2c2ccccc2)c1 (single isomer, unassigned) | 65 | 
Oc1ccc([C@H]2Oc3cc(O)cc4c3[C@@H]2c2cc(O)cc3c2[C@@H](c2cc(O)cc5c2[C@@H]4[C@H](c2ccc(O)cc2)O5)[C@H](c2ccc(O)cc2)O3)cc1 |  | Ratio IC50 [2]: 3
Oc1ccc(CC2=C(c3cc(O)cc(O)c3)C(c3ccccc3)c3c(O)cc(O)cc32)cc1 (configuration not stated) | 82.9 | 
COc1ccc(C2C(c3cc(OC)cc(OC)c3)=C(C)c3cc(OC)cc(OC)c32)cc1 (configuration not stated) | 55.8 | 
COc1cc(OC)cc([C@@H]2C(O)c3cc(OC)cc(OC)c3[C@H]2c2ccccc2)c1 (relative stereo) | 63.9 | 
O=C1c2cc(O)cc(O)c2[C@@H](c2ccccc2)[C@@H]1c1cc(O)cc(O)c1 | 65 | 
Oc1ccc(/C=C2/c3cc(O)cc(O)c3[C@@H](c3ccc(O)cc3)[C@@H]2c2cc(O)cc(O)c2)cc1 (racemic) | 57.9 | 
COc1ccc(CSC2c3cc(OC)cc(OC)c3[C@@H](c3ccc(OC)cc3)[C@@H]2c2cc(OC)cc(OC)c2)cc1 (some centres not stated) | 65.2 | 
Oc1ccc([C@@H]2c3c(O)cc(O)cc3[C@H]3[C@H](c4ccc(O)cc4)c4c(O)cc(O)cc4[C@@H]23)cc1 (racemic) [PALLIDOL] | 72.4 | 
COc1ccc(CC2=C(c3cc(OC)cc(OC)c3)[C@@H](c3ccc(OC)cc3)c3c(OC)cc(OC)cc32)cc1 | 61.4 | 
COc1ccc(/C=C2\c3cc(OC)cc(OC)c3[C@@H](c3ccccc3)[C@@H]2c2cc(OC)cc(OC)c2)cc1 | 65.3 | 
COc1ccc([C@@H]2c3c(OC)cc(OC)cc3[C@H]3[C@H](c4ccc(OC)cc4)c4c(OC)cc(OC)cc4[C@@H]23)cc1 | 63.6 | 
COc1ccc(C2C(c3cc(OC)cc(OC)c3)=Cc3cc(OC)cc(OC)c32)cc1 (configuration not stated) | 58.6 | 
Oc1ccc(CC2=C(c3cc(O)cc(O)c3)C(c3ccc(O)cc3)c3c(O)cc(O)cc32)cc1 (configuration not stated) | 89.6 | Activity [3]: Dose-dependent effect; Activity [4]: Dose-dependent effect; Activity [5]: Dose-dependent effect; Activity [6]: Dose-dependent effect; Activity [7]: Dose-dependent effect; Activity [8]: Dose-dependent effect; Activity [9]: Dose-dependent effect; Activity [10]: Dose-dependent effect
